pIC50: −log10 of the molar value.
What follows are molecules tested against T1, Sodium/glucose cotransporter 2 (Homo sapiens, UniProt P31639) (assay: Inhibition of human SGLT2 expressed in CHO cells assessed as [14C]-alpha-methyl-D-glucopyranoside uptake after 2 hrs by liquid scintillation counter).
T1 sequence (P31639 whole entry): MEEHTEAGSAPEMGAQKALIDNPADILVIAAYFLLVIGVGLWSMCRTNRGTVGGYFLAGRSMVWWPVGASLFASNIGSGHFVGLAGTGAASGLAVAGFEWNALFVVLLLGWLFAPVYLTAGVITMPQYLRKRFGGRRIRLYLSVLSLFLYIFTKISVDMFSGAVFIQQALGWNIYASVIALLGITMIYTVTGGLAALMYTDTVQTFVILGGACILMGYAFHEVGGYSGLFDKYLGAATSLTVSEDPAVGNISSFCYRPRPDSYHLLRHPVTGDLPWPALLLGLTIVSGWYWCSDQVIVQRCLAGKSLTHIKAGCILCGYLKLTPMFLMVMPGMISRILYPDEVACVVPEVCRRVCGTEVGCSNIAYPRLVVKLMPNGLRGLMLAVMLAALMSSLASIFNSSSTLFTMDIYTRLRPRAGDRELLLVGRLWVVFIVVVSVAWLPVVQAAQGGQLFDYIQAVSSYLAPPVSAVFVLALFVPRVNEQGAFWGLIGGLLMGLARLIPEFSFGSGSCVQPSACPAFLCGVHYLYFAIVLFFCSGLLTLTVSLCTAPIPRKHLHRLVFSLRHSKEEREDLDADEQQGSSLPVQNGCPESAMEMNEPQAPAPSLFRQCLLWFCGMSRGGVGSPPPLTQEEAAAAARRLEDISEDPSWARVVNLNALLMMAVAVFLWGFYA
Format: cell-based
Outline: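 hSGLT2 cDNA from adult kidney, stably transfected into CHO cells. They were pretreated 10 min at 37 °C in choline-chloride buffer (pH 7.4), then taken up 2 h at 37 °C in NaCl buffer with 1 mM unlabeled AMG plus ¹⁴C-AMG (8 uM) and inhibitor or DMSO. Two washes in buffer containing 10 mM AMG. IC₅₀ by nonlinear regression.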
C=CCOCc1cc(Cl)c(Cc2ncc(-c3ccsc3)s2)cc1[C@@H]1O[C@H](CO)[C@@H](O)[C@H](O)[C@H]1O showed a pIC50 of 8.00.
Molecule C=CCOCc1cc(Cl)c(Cc2ncc(-c3ccco3)s2)cc1[C@@H]1O[C@H](CO)[C@@H](O)[C@H](O)[C@H]1O has a pIC50 of 7.76.
COc1cc(Cl)c(Cc2ncc(-c3cccs3)s2)cc1[C@@H]1O[C@H](CO)[C@@H](O)[C@H](O)[C@H]1O gave a pIC50 of 8.80.
Molecule CCOc1cc(Cl)c(Cc2ncc(-c3ccsc3)s2)cc1[C@@H]1O[C@H](CO)[C@@H](O)[C@H](O)[C@H]1O has a pIC50 of 8.93.
In the case of OC[C@H]1O[C@@H](c2cc(Cc3ncc(-c4ccco4)s3)c(Cl)cc2Cl)[C@H](O)[C@@H](O)[C@@H]1O, the pIC50 was 8.65.
In the case of CCCOc1cc(Cl)c(Cc2ncc(-c3ccco3)s2)cc1[C@@H]1O[C@H](CO)[C@@H](O)[C@H](O)[C@H]1O, the pIC50 was 7.67.
C#CCOc1cc(Cl)c(Cc2ncc(-c3ccco3)s2)cc1[C@@H]1O[C@H](CO)[C@@H](O)[C@H](O)[C@H]1O was tested, and the pIC50 was 8.65.
OCc1cc(Cl)c(Cc2ncc(-c3ccoc3)s2)cc1[C@@H]1O[C@H](CO)[C@@H](O)[C@H](O)[C@H]1O was tested, and the pIC50 was 7.69.
Molecule OC[C@H]1O[C@@H](c2cc(Cc3ncc(-c4ccc(F)cc4)s3)c(Cl)cc2F)[C@H](O)[C@@H](O)[C@@H]1O has a pIC50 of 7.56.
For C=CCOCc1cc(Cl)c(Cc2ncc(-c3cccs3)s2)cc1[C@@H]1O[C@H](CO)[C@@H](O)[C@H](O)[C@H]1O, the pIC50 was 7.79.
OCc1cc(Cl)c(Cc2ncc(-c3cccs3)s2)cc1[C@@H]1O[C@H](CO)[C@@H](O)[C@H](O)[C@H]1O gave a pIC50 of 8.23.
In the case of CN(C)CCOc1cc(Cl)c(Cc2ncc(-c3ccco3)s2)cc1[C@@H]1O[C@H](CO)[C@@H](O)[C@H](O)[C@H]1O, the pIC50 was 6.15.
COc1cc(Cl)c(Cc2ncc(-c3ccco3)s2)cc1[C@@H]1O[C@H](CO)[C@@H](O)[C@H](O)[C@H]1O gave a pIC50 of 8.67.
In the case of C=CCCOc1cc(Cl)c(Cc2ncc(-c3ccco3)s2)cc1[C@@H]1O[C@H](CO)[C@@H](O)[C@H](O)[C@H]1O, the pIC50 was 7.48.
For OCc1cc(Cl)c(Cc2ncc(-c3ccco3)s2)cc1[C@@H]1O[C@H](CO)[C@@H](O)[C@H](O)[C@H]1O, the pIC50 was 8.24.
Work on OCc1cc(Cl)c(Cc2ncc(-c3ccsc3)s2)cc1[C@@H]1O[C@H](CO)[C@@H](O)[C@H](O)[C@H]1O yielded a pIC50 of 8.65.
Work on C=CCOCc1cc(Cl)c(Cc2ncc(-c3ccoc3)s2)cc1[C@@H]1O[C@H](CO)[C@@H](O)[C@H](O)[C@H]1O yielded a pIC50 of 7.41.

— ChEMBL document CHEMBL1781928, “Thiazolylmethyl ortho-substituted phenyl glucoside library as novel C-aryl glucoside SGLT2 inhibitors” (Eur J Med Chem, 2011)
